Experimental data reported in ChEMBL document CHEMBL3826889, “Symmetrical bis-tertiary amines as novel CXCR4 inhibitors” (2016).

Tests used:
[1] = biological target: C-X-C chemokine receptor type 4 (Homo sapiens) (UniProt P61073); assay: Displacement of biotinylated TN14003 from CXCR4 CXCL12 binding domain in human MDA-MB-231 cells preincubated for 10 mins followed by biotinylated TN14003 addition measured after 30 mins using streptavidin-conjugated rhodamine by fluorescence microscopic analysis; type: cell-based
Outline: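 MDA-MB-231 cells, 2 × 10^4 per well, seeded 2 days prior. Compound at 1, 10, 100 or 1000 nM for 10 min at room temperature, then fixed in 4% ice-cold paraformaldehyde and rehydrated in PBS. Then 0.05 μg/mL biotinylated TN14003 for 30 min at RT, PBS washes, streptavidin-rhodamine (1:150) for 30 min at RT. Fluorescence microscopy. EC = lowest concentration giving significant fluorescence reduction vs control; semi-quantitative.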

[2] = test system: MDA-MB-231; assay: Inhibition of […]-induced invasion of human MDA-MB-231 cells at 100 nM after 22 hrs by hematoxylin/eosin-staining based matrigel assay; type: functional; conditions: MDA-MB-231, 22 h
Outline: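 Invasion chambers with Matrigel-coated 8 μm pore support. MDA-MB-231 cells treated with compound at 100 nM before seeding in the top chamber; CXCL12α at 200 ng/mL in the bottom chamber as chemoattractant. Incubation 22 h, humidified. Non-invading cells swabbed off; invaded cells fixed in methanol and H&E-stained, then counted to give percent invasion.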

[3] = test system: Mus musculus; assay: Antiinflammatory activity against carrageenan-induced paw edema in C57BL/6J mouse assessed as inhibition of edema volume at 300 ug/kg, ip daily administered 30 mins post carrageenan-challenge measured post 2 hrs of last injection; type: functional
Outline: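 Acute paw inflammation in female C57BL/6J mice: 50 μL λ-carrageenan (1% w/v in saline) injected s.c. into one hind paw, saline into the contralateral paw. Dosing i.p. daily from 30 min after challenge, in 10% DMSO / 90% of 45% (2-hydroxypropyl)-β-cyclodextrin in PBS; vehicle controls. Sacrifice at 74 h post-challenge, 2 h after last dose. Paw thickness by caliper; edema = injected minus contralateral. Suppression % vs vehicle group; 5 mice/group.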

C-X-C chemokine receptor type 4 (Homo sapiens), sequence (P61073 whole entry, the tested form may be a part): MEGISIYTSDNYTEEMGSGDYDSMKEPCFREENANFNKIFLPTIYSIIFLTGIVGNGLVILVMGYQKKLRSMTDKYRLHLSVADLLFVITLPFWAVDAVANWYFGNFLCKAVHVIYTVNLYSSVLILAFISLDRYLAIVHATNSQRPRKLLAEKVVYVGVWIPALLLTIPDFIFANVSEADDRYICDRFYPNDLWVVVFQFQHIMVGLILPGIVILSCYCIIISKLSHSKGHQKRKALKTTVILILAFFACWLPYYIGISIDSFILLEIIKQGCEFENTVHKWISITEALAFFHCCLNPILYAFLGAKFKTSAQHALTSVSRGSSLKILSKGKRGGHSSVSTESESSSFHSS

SMILES | EC [1] [nM] | inhibition at 0.1 µM [2] [%] | inhibition in vivo at 0.3 mg/kg [3] [%]
c1ccc(CN(Cc2ccc(CN(Cc3ccccc3)CC3CC3)cc2)CC2CC2)cc1 | 1000 |  | 
c1cc(CN2CCCCC2)ccc1CN1CCCCC1 | 10 | < 50 | 
CN(Cc1ccc(CN(C)c2ccc(F)cc2)cc1)c1ccc(F)cc1 | 100 | 66.4 | 
c1cc(CN2CCCC2)ccc1CN1CCCC1 | 1000 |  | 
N=C(N)NCCC[C@@H]1NC(=O)[C@H](Cc2ccc(O)cc2)NC(=O)[C@H]2CCCN2C(=O)[C@@H](CCCCN)NC(=O)[C@@H](CCCCN)NC(=O)[C@H](CCCNC(=N)N)NC(=O)[C@H](Cc2ccc(O)cc2)NC(=O)[C@H](NC(=O)[C@@H](Cc2ccc3ccccc3c2)NC(=O)[C@H](CCCNC(=N)N)NC(=O)[C@@H](CCCNC(=N)N)NC(=O)c2ccc(F)cc2)CSSC[C@H](C(=O)N[C@H](CCCNC(=N)N)C(N)=O)NC(=O)[C@@H](CCCNC(N)=O)NC1=O (stereo in doubt) |  |  | 48
CN(Cc1ccc(CN(C)c2ccccc2)cc1)c1ccccc1 | 1000 |  | 
c1cc(CN2CCCNCCNCCCNCC2)ccc1CN1CCCNCCNCCCNCC1 [PLERIXAFOR] | 1000 | 62 | 
CCN(Cc1ccccc1)Cc1ccc(CN(CC)Cc2ccccc2)cc1 | 1000 |  | 
c1cc(CN2CCOCC2)ccc1CN1CCOCC1 | > 1000 |  | 

Continued, in another order:

EC [1] [nM] | SMILES | inhibition at 0.1 µM [2] [%] | inhibition in vivo at 0.3 mg/kg [3] [%]
> 1000 | CN(Cc1ccc(CN(C)Cc2ccccc2F)cc1)Cc1ccccc1F |  | 
> 1000 | CN(Cc1ccc(CN(C)Cc2ccccn2)cc1)Cc1ccccn1 |  | 
> 1000 | CN(Cc1ccc(CN(C)Cc2cccc(F)c2)cc1)Cc1cccc(F)c1 |  | 
> 1000 | CN(Cc1ccc(CN(C)Cc2cccnc2)cc1)Cc1cccnc1 |  | 
1000 | CN(Cc1ccc(CN(C)Cc2cccc(Cl)c2)cc1)Cc1cccc(Cl)c1 |  | 
> 1000 | CN(Cc1ccc(CN(C)Cc2ccccc2Cl)cc1)Cc1ccccc1Cl |  | 
> 1000 | CN(Cc1ccc(F)cc1)Cc1ccc(CN(C)Cc2ccc(F)cc2)cc1 |  | 
> 1000 | CN(Cc1ccncc1)Cc1ccc(CN(C)Cc2ccncc2)cc1 |  | 
10 | COc1cccc(CN(C)Cc2ccc(CN(C)Cc3cccc(OC)c3)cc2)c1 | < 50 | 
